Results as given in ChEMBL document CHEMBL1148399, “Total synthesis and antitubulin activity of c10 analogues of cryptophycin-24” (2004).

Experiments:
Type in all cases: functional
[1] = biological target: Tubulin alpha chain (Sus scrofa) (UniProt P02550); assay: In vitro effective concentration required to reduce the amount of microtubules assembly by tubulin assay
In short: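 Tubulin at 1.5 mg/mL was incubated with varying compound concentrations for 15 min at 37 °C in PEM buffer, pH 6.9 (0.1 M PIPES, 1 mM EGTA, 1 mM MgSO4), with 0.5 mM GTP and 8% DMSO. Microtubules were pelleted by centrifugation for 4 min at 37 °C and 50 000 rpm. Supernatant protein was measured by Bradford, and pellet protein derived from it. ED50 is the concentration reducing microtubules by 50%.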

MCF7 = assay: In vitro cytotoxicity against human MCF-7 cell line; conditions: read-out: ED50 (the source's name)
In short: (§1)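 About 2000 cells/well plated in Dulbecco's MEM/F12 with 10% fetal calf serum. At 24 h the medium was replaced with fresh medium holding varying compound concentrations. After 72 h, proliferation was read by sulforhodamine B staining. ED50 is the concentration reducing cell proliferation by 50%.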

NCI/ADR-RES = assay: In vitro cytotoxicity against human MCF-7/Adr breast cancer cell line; conditions: read-out: ED50 (the source's name); in short: as §1
KB = assay: In vitro cytotoxicity against human KB cancer cell line; conditions: read-out: ED50 (the source's name)
CCRF-CEM = assay: In vitro cytotoxicity against human CEM cell line; conditions: read-out: ED50 (the source's name)

Chain of Tubulin alpha chain (Sus scrofa) (P02550 whole entry, looked up): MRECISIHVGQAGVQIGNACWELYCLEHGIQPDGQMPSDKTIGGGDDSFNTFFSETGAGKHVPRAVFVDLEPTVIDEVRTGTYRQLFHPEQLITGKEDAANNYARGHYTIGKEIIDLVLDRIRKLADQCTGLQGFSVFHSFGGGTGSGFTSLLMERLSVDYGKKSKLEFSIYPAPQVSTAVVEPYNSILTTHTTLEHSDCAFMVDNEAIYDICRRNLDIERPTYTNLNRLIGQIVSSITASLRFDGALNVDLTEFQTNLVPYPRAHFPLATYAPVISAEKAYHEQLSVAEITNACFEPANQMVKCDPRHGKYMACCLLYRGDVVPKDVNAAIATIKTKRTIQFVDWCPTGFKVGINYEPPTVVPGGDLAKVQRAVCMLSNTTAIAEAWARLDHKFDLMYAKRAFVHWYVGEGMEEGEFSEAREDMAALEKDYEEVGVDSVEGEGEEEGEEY

ED50 [1]	Structure (SMILES)	EC50 (MCF7)	EC50 (NCI/ADR-RES)	EC50 (KB)	EC50 (CCRF-CEM)
13.1 µM	CC(C)C[C@@H]1OC(=O)CCNC(=O)[C@@H](Cc2ccccc2)NC(=O)/C=C/C[C@@H]([C@H](C)[C@H]2O[C@@H]2c2ccccc2)OC1=O	0.34 nM	1.57 nM		
7.2 µM	CC(C)C[C@@H]1OC(=O)CCNC(=O)[C@@H](Cc2cccc(Cl)c2)NC(=O)/C=C/C[C@@H]([C@H](C)[C@H]2O[C@@H]2c2ccccc2)OC1=O	0.05 nM	0.58 nM		
12.6 µM	CC(C)C[C@@H]1OC(=O)CCNC(=O)[C@@H](Cc2ccc(Cl)c(Cl)c2)NC(=O)/C=C/C[C@@H]([C@H](C)[C@H]2O[C@@H]2c2ccccc2)OC1=O	0.08 nM	3.4 nM		
12.5 µM	CC(C)C[C@@H]1OC(=O)CCNC(=O)[C@@H](Cc2ccc(Cl)cc2)NC(=O)/C=C/C[C@@H]([C@H](C)[C@H]2O[C@@H]2c2ccccc2)OC1=O	0.12 nM	0.66 nM		

Structure (SMILES)	ED50 [1]	EC50 (MCF7)	EC50 (NCI/ADR-RES)	EC50 (KB)	EC50 (CCRF-CEM)
COc1ccc(C[C@H]2NC(=O)/C=C/C[C@@H]([C@H](C)[C@H]3O[C@@H]3c3ccccc3)OC(=O)[C@H](CC(C)C)OC(=O)CCNC2=O)cc1 [ARENASTATIN A]	15.8 µM	0.13 nM	0.25 nM	5 pM	0.183 nM
COc1ccc(C[C@H]2NC(=O)/C=C/C[C@@H]([C@H](C)[C@H]3O[C@@H]3c3ccccc3)OC(=O)[C@H](CC(C)C)OC(=O)[C@H](C)CNC2=O)cc1Cl [CRYPTOPHYCIN A]	3.4 µM	0.009 nM	0.018 nM		
